Read-outs that look alike come from different tables or passages of the source.
Columns and labels:
LogP, shake flask method = type: physicochemical; conditions: n-octanol/water
Summary of the method: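 Test compound (50 µL of 20 µM DMSO stock) was mixed with mutually pre-saturated n-octanol and water (475 µL each), vortexed 1 min and shaken overnight at 37 °C. Each phase was quantified by LC-MS/MS, and LogP was taken as log of the octanol/water amount ratio. Run in triplicate.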

[1] = liver microsomal stability; type: in vitro ADME; conditions: Sprague-Dawley, rat, liver microsomes
Summary of the method: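 Sprague-Dawley rat liver microsomes in PBS with compound (0.5 µL of 2 mM DMSO stock) were preincubated 5 min at 37 °C. NADPH (10 mM stock) was added, then 60 min at 37 °C. Quenched with ice-cold CH3CN, centrifuged, quantified by LC-MS/MS as % peak area 60 vs 0 min. At least triplicate; verapamil positive control.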

human mGlu2 = human mGlu2 (Homo sapiens, UniProt Q14416); experiment: thallium flux GIRK functional assay, human mGlu2; type: cell-based
Chain of human mGlu2 (Q14416 19-872): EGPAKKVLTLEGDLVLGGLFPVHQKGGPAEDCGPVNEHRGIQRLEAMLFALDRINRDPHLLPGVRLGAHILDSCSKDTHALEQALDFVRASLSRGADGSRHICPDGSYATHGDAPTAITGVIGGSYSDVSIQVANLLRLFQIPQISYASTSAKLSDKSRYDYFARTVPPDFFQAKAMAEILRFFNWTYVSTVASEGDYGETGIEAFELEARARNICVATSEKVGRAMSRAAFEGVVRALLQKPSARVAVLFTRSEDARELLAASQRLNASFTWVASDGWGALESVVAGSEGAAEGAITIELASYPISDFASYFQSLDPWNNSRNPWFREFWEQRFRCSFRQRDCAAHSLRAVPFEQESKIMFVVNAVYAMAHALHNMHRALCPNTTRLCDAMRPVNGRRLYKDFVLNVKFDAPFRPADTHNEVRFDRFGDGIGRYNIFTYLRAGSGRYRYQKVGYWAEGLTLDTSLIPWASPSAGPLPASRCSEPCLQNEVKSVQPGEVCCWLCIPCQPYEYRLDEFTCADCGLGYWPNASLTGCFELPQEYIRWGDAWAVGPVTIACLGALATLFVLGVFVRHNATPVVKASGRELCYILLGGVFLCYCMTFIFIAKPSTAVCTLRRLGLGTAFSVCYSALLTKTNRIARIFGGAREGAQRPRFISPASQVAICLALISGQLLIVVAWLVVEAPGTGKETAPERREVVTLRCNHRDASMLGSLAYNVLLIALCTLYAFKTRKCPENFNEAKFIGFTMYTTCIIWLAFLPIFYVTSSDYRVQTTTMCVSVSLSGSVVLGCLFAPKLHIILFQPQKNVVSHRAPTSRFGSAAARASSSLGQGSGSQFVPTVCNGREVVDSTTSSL

[2] = pH stability in buffer solutions; type: physicochemical; conditions: 60 min
Summary of the method: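 A DMSO stock (0.25 µmol/mL) was diluted 50 µL into 950 µL of 20 mM buffer: phosphate pH 7.4, boric acid-KCl-NaOH pH 9.4, or sodium acetate-KCl-HCl pH 5.0. Samples were held 1 h at 37 °C, and unchanged compound was measured by reversed-phase HPLC (CH3CN/H2O + 0.1% TFA).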

human mGlu3 = human mGlu3 (Homo sapiens, UniProt Q14832); experiment: thallium flux GIRK functional assay, human mGlu3; type: cell-based; conditions: for selectivity for mGlu2 over mGlu3: thallium flux GIRK assays
Chain of human mGlu3 (Q14832 23-879): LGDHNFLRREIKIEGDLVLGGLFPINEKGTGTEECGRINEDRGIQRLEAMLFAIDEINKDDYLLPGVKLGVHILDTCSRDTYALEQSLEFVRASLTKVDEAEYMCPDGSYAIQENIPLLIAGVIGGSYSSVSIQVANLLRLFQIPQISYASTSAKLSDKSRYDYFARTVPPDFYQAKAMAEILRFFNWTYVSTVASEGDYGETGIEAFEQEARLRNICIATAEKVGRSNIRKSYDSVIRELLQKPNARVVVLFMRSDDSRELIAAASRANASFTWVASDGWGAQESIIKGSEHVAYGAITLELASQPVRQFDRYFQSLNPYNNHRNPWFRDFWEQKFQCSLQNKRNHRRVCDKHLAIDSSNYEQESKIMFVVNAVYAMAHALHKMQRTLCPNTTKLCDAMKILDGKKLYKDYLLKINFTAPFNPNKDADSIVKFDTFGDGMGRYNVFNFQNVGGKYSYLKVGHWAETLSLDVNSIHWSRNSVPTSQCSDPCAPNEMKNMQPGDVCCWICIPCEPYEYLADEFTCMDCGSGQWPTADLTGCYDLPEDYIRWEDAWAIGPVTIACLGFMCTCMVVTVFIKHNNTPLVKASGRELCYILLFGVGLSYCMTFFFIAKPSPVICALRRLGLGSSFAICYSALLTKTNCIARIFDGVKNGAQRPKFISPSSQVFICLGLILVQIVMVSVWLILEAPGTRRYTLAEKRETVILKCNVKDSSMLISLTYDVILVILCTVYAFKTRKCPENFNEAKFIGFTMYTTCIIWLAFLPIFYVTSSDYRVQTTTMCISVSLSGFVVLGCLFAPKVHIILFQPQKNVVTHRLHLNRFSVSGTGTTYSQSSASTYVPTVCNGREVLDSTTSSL
Summary of the method: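 HEK cells stably co-expressing GIRK and human mGlu3 (puromycin-selected polyclonal line) were plated overnight and loaded with FluoZin2-AM (330 nM final) for 1 h at RT. Compound (0.3% DMSO final) was preincubated ~1 h at RT, then thallium buffer with a full glutamate concentration-response was added. The 5–15 s fluorescence slope, normalised to vehicle and maximal agonist, was fitted to a four-parameter logistic equation.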

major CNS targets = experiment: GPCRome assays; type: cell-based; conditions: NIH PDSP
other mGlu receptors = experiment: activity towards other mGlu receptors; conditions: test concentration of 30 µM
[3] = PET imaging in normal rat brain; type: in vivo, Sprague-Dawley rats; conditions: unlabeled QCA 1 mg/kg, self-blocking
[4] = cited from earlier work
[5] = mice
[6] = rat
mGlu2 [7] = molecular target: mGlu2 (Rattus norvegicus, UniProt P31421); experiment: in vitro autoradiography on rat brain sections; type: binding
Chain of mGlu2 (Rattus norvegicus, UniProt P31421) (P31421 19-872): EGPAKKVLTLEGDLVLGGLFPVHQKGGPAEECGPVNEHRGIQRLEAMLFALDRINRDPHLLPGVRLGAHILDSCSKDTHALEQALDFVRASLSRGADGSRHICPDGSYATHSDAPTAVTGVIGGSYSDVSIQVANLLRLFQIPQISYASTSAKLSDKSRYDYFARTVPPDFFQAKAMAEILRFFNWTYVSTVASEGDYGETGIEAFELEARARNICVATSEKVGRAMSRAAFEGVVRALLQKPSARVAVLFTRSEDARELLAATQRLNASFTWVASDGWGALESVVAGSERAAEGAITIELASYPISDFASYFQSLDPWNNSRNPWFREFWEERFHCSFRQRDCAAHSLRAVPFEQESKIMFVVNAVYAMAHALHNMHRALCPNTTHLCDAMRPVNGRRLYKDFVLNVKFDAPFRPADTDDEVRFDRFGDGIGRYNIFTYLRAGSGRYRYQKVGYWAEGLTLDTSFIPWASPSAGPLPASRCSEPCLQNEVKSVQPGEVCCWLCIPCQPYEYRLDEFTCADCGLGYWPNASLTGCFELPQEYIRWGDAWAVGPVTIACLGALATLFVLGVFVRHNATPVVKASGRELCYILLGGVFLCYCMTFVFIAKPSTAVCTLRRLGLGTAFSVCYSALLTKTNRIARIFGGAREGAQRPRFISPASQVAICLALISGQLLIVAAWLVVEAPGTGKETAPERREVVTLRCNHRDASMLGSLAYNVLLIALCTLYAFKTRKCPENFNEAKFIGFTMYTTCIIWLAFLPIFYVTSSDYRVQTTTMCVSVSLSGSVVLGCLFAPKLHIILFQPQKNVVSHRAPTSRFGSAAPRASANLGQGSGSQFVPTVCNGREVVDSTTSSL

mGlu2 [8] = conditions: cited from earlier work

Row | Structure (SMILES) | logP (LogP, shake flask method) | remaining at 1 h, 2 µM [1] [%] | IC50 (human mGlu2) [nM] | pH stability, percent remaining of the parent molecule ([2]; pH 5.0, 37 °C) [%] | pH stability, percent remaining of the parent molecule ([2]; pH 7.4, 37 °C) [%] | pH stability, percent remaining of the parent molecule ([2]; pH 9.4, 37 °C) [%] | selectivity for mGlu2 over mGlu3 (human mGlu3) | other results
1 | NC(=O)c1cc(-c2ccc(OCCF)cc2F)c2ccc(CN3C(=O)CCC3=O)cc2n1 [FEQCA, 7-((2,5-dioxopyrrolidin-1-yl)methyl)-4-(2-fluoro-4-(2-fluoroethoxy)phenyl)quinoline-2-carboxamide] | 1.75 | 70.1 | 130 ± 10 | 98.5 | 53.6 | 59.0 | excellent selectivity for mGlu2 over mGlu3 | 
2 | NC(=O)c1cc(-c2ccc(OCCCF)cc2F)c2ccc(CN3C(=O)CCC3=O)cc2n1 [FPQCA, 7-((2,5-dioxopyrrolidin-1-yl)methyl)-4-(2-fluoro-4-(3-fluoropropoxy)phenyl)quinoline-2-carboxamide] | 1.99 | 64.6 | 1080 ± 1300 | 91.5 | 72.5 | 76.3 | excellent selectivity for mGlu2 over mGlu3 | 
3 | COc1ccc(-c2cc(C(N)=O)nc3cc(CN4C(=O)CCC4=O)ccc23)c(F)c1 [QCA, 7-((2,5-dioxopyrrolidin-1-yl)methyl)-4-(2-fluoro-4-methoxyphenyl)quinoline-2-carboxamide] | 1.27 | 64.4 |  | 97.9 | 50.9 | 46.7 |  | interaction with major CNS targets (major CNS targets): no significant interaction; activity towards other mGlu receptors (other mGlu receptors): inactive; effect on glutamate potency or glutamate maximal response (Schild analysis) (human mGlu3; mGlu3, 41 nM-30 µM QCA): no effect; effect of pretreatment on [11C]QCA brain uptake [3]: failed to show significant reduction of brain uptake
4 | [11CH3]Oc1ccc(C2CCN(c3ccn(CC4CC4)c(=O)c3C#N)CC2)cc1 [[^11C]CMDC, 1-(cyclopropylmethyl)-4-(4-[^11C]methoxyphenyl)-piperidin-1-yl-2-oxo-1,2-dihydropyridine-3-carbonitrile] |  |  |  |  |  |  |  | peak brain uptake [4]: ca. 0.6 SUV
5 | [11CH3]Oc1ccc(-c2cc(C(N)=O)nc3cc(CN4C(=O)CCC4=O)ccc23)c(F)c1 [[^11C]QCA, 7-((2,5-dioxopyrrolidin-1-yl)methyl)-4-(2-fluoro-4-[^11C]methoxyphenyl) quinoline-2-carboxamide] |  |  |  |  |  |  |  | uptake in heart, lungs, liver, pancreas, kidneys and small intestine ([5]; 1 min post injection): > 3 % ID/g; brain uptake, peak value ([5]; at 1 min post injection): 0.42 % ID/g; peak brain uptake in whole brain (PgP/Bcrp; PgP/Bcrp knockout mice): ca. 0.8 SUV; increase of whole brain uptake in PgP/Bcrp knockout vs wild-type mice (PgP/Bcrp; calculated based on area under curve): 130%; peak brain uptake in whole brain (PgP/Bcrp; wild-type mice): ca. 0.3 SUV; unchanged [11C]QCA in brain homogenates ([6]; 5 min post injection): 78%; unchanged [11C]QCA in plasma ([6]; 5 min post injection): 93%; unchanged [11C]QCA in brain homogenates ([6]; 20 min post injection): 41%; unchanged [11C]QCA in plasma ([6]; 20 min post injection): 88%; unchanged [11C]QCA in brain homogenates ([6]; 60 min post injection): 34%; unchanged [11C]QCA in plasma ([6]; 60 min post injection): 79%; in vitro specific binding to mGlu2 (mGlu2 [7]): moderate-to-high level of in vitro specific binding
6 | [11CH3]Oc1c(F)ccc(F)c1C1CCN(c2ccn3c(CC4CC4)nnc3c2Cl)CC1 [compound 2] |  |  |  |  |  |  |  | mGlu2 selectivity over the other mGlu receptors (mGlu2 [8]): greater than 350 fold
